This note sets out measurements from ChEMBL document CHEMBL1126679 (J Med Chem, 1993).

Test [1] addresses D(2) dopamine receptor (Rattus norvegicus, UniProt P61169). The test is described as follows: Compound was tested for antagonistic activity against D2 receptor from rat striatum, used [3H]raclopride as radioligand. The class given is functional.
The target in test [2] is T1, D(2) dopamine receptor (Homo sapiens, UniProt P14416). The test is described as follows: Compound was tested for agonistic activity against D2 receptor from cloned CHO cells, used [3H]U-86170 as radioligand. In kind it is functional, cell-based, Cricetulus griseus.
For test [3], the target named is T1, D(2) dopamine receptor. Put plainly: Intrinsic activity against dopamine D 2 receptor. The class given is functional. Conditions: Cricetulus griseus. An outline of the steps: (§1)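 Membranes from CHO cells stably transfected with D2 receptor. Low-affinity agonist state affinity came from [3H]raclopride displacement with high GTP, and high-affinity state affinity from [3H]U-86170 displacement without GTP.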

Test [4] is described as follows: (§2) Intrinsic activity was 100% of highest possible agonist. In kind it is functional.
A short description of test [5]: as §2. In kind it is functional. Put shortly: as §1
This is another data set of the same source.

Test [6] is described as follows: Intrinsic activity was 0%of highest possible antagonist. In kind it is functional. An outline of the steps: as §1
Test [7] in a line: Binding affinity against 5-hydroxytryptamine 1A receptor from bovine hippocampus, used [3H]8-OH-DPAT as radioligand.
The target of test [8] is T1, D(2) dopamine receptor. The test is described as follows: Intrinsic activity was Determined. In kind it is functional.

T1 sequence (P14416 whole entry): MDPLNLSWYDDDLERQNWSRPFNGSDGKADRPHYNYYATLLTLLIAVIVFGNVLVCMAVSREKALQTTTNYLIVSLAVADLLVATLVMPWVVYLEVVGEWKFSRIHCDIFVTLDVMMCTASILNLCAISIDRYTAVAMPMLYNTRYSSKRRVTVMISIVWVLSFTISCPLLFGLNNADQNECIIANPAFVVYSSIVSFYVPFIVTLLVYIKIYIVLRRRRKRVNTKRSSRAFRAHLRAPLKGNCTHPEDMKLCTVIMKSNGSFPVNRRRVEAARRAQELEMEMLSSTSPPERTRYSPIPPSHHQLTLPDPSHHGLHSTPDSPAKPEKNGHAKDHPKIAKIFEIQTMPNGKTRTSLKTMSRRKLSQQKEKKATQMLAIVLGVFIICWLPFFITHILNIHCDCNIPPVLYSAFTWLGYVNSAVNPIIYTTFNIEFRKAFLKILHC
Chain of D(2) dopamine receptor (Rattus norvegicus, UniProt P61169) (P61169 whole entry): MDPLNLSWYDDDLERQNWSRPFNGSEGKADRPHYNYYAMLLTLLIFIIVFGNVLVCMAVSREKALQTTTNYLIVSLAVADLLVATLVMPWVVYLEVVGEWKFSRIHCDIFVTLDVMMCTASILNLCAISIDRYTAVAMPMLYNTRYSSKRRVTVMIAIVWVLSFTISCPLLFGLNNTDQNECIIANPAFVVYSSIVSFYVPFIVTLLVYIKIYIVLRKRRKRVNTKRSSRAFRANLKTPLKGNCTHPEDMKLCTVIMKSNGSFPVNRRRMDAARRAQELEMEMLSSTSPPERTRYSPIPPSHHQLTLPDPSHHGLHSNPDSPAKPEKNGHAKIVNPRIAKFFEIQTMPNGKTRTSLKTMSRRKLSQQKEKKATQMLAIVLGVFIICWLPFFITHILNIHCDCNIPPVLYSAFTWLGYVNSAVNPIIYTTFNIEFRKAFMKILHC

Broadly, the Ki is the dissociation constant of the complex between target and ligand, obtained from inhibition or displacement. Lower therefore signals higher affinity. As to `CCCN1CCC2c3cccc(O)c3CCC21` (racemic; 14a) [listing 1 of 2 here], the values for the Ki on D(2) dopamine receptor [1] and at D(2) dopamine receptor [2] were 33 nM and 93 nM, respectively.

In the case of `C=CCN1CC[C@H]2c3c(cccc3OC)CC[C@H]21` [listing 1 of 2 here], at D(2) dopamine receptor [3], the Intrinsic activity is 24%.

On D(2) dopamine receptor [1], `CCCN1CC[C@H]2c3c(cccc3OC)CC[C@H]21` (racemic) returned a Ki greater than 1000 nM.

Regarding `C=CCN1CC[C@H]2c3c(cccc3OC)CC[C@H]21` (racemic) [listing 1 of 2 here], the Intrinsic activity at D(2) dopamine receptor [3] turned out to be 15%.

As to `C=CCN1CCC2c3cccc(O)c3CCC21` (racemic; 15c) [listing 1 of 2 here], the values for the inhibition constant (Ki) at D(2) dopamine receptor [1] and at D(2) dopamine receptor [2] were 198 nM and 75 nM, respectively.

On to `CCCN(CCC)[C@@H]1Cc2cccc3nc(O)n(c23)C1`, for which the Intrinsic activity in test [4] is 91.

For the molecule `CCCN1CCC2c3cccc(O)c3CCC21` (racemic; 15a) [listing 1 of 2 here], the Ki at D(2) dopamine receptor [1] was greater than 1000 nM; on D(2) dopamine receptor [2] it was 218 nM.

The molecule `CCCN1C[C@H]2c3c(cccc3OC)CC[C@H]21` (racemic) displayed a Ki at D(2) dopamine receptor [1] of 329 nM.

Consider `C=CCN1CCC2Cc3c(cccc3OC)C[C@H]21` (mixture of isomers), for which the Ki at D(2) dopamine receptor [1] is greater than 1000 nM. Moreover, the Intrinsic activity in test [5] was 100%.

Consider `C=CCN1CCC2c3cccc(OC)c3CC[C@H]21` (mixture of isomers), for which, on D(2) dopamine receptor [3], the Intrinsic activity turned out to be 0%.

`C=CCN1CC[C@@H]2c3cccc(O)c3CC[C@@H]21`: the results for the Ki at D(2) dopamine receptor [1] and at D(2) dopamine receptor [2] were 259 nM and 59 nM, respectively. Besides, the Intrinsic activity at D(2) dopamine receptor [3] was 47%.

As for `CCCN[C@@H]1CCc2c(OC)cccc2[C@@H]1C`, the Ki was determined as 179 nM at D(2) dopamine receptor [1] and 14 nM on D(2) dopamine receptor [2]. Further, the Intrinsic activity on D(2) dopamine receptor [3] was 3%.

With `C=CCN1CC[C@H]2c3c(cccc3OC)CC[C@H]21` [listing 2 of 2 here], affinity at D(2) dopamine receptor [2] was put at a Ki of 6.7 nM.

Consider `CCCN(CCC)[C@@H]1Cc2cccc3c2N(CC(=O)N3)C1` (racemic), for which, at D(2) dopamine receptor [1], the affinity, expressed as Ki, was 28 nM. For the same molecule, the Intrinsic activity on D(2) dopamine receptor [3] is 70%.

Regarding `C=CCN1CC[C@H]2c3c(cccc3OC)CC[C@H]21` (single isomer, unassigned), at D(2) dopamine receptor [3], the Intrinsic activity is 17%.

`C=CCN1CCC2c3cccc(O)c3CCC21` (racemic; 15c) [listing 2 of 2 here]: the Intrinsic activity on D(2) dopamine receptor [3] turned out to be 29%.

On to `CCCN1CCC2Cc3c(O)cccc3C[C@H]21` (mixture of isomers), for which the results for the Ki at D(2) dopamine receptor [1] and at D(2) dopamine receptor [2] were 17 nM and 2.4 nM, respectively. Also, the Intrinsic activity at D(2) dopamine receptor [3] came out at 79%.

As to `CCCN(CCC)[C@@H]1Cc2cccc3nc(S)n(c23)C1` (racemic), the Ki worked out at 39 nM on D(2) dopamine receptor [1] and 0.6 nM on D(2) dopamine receptor [2]. For the same molecule, the Intrinsic activity on D(2) dopamine receptor [3] came out at 100%.

On to `C=CCN1CC[C@@H]2Cc3c(cccc3OC)C[C@H]21`, for which the Intrinsic activity in test [5] was determined as 100%.

`CCCN1CC[C@H]2c3cccc(OC)c3CC[C@@H]21` (racemic): in test [6], the Intrinsic activity worked out at 0%.

Regarding `CCCN1CC[C@@H]2Cc3c(cccc3OC)C[C@H]21`, on D(2) dopamine receptor [3], the Intrinsic activity came to 37%.

For the molecule `CCCN1CC[C@H]2c3c(cccc3OC)CC[C@H]21` [listing 1 of 2 here], the Intrinsic activity on D(2) dopamine receptor [3] was found to be 37%.

With `CCCN(CCC)[C@@H]1CCc2c(OC)cccc2[C@@H]1C`, the Ki at D(2) dopamine receptor [1] stood at 22 nM; at D(2) dopamine receptor [2], 13 nM. For the same molecule, on D(2) dopamine receptor [3], the Intrinsic activity worked out at 0.

Turning to `CCCN1[C@@H](C)C[C@@H]2Cc3cccc(OC)c3C[C@@H]21`, on D(2) dopamine receptor [3], the Intrinsic activity was determined as 21%. Besides, the Ki in test [7] was found to be 11 nM.

As to `C=CCN1CC[C@H]2c3cccc(O)c3CC[C@H]21`, the Ki on D(2) dopamine receptor [1] worked out at 49 nM; at D(2) dopamine receptor [2] it was 108 nM. At D(2) dopamine receptor [3], the Intrinsic activity worked out at 22%.

For `C=CCN1CC[C@H]2c3cccc(OC)c3CC[C@H]21`, the Intrinsic activity on D(2) dopamine receptor [3] turned out to be 0%.

As to `CCCN1CCC2Cc3c(O)cccc3CC21` (racemic), the Ki on D(2) dopamine receptor [1] is 296 nM; on D(2) dopamine receptor [2], 11 nM. The Intrinsic activity on D(2) dopamine receptor [3] was found to be 61%.

`C=CCN1CC[C@@H]2c3cccc(OC)c3CC[C@@H]21` came in with a Ki on D(2) dopamine receptor [1] greater than 1000 nM.

As for `CCCN1C[C@H](CSC)C[C@@H]2c3cccc4[nH]cc(c34)C[C@H]21`, at D(2) dopamine receptor [3], the Intrinsic activity worked out at 66%.

The molecule `CCCN1CC[C@H]2c3c(O)cccc3CC[C@H]21` (single isomer, unassigned) [listing 1 of 2 here] yielded a Ki at D(2) dopamine receptor [2] of less than 50 nM.

`C=CCN1CC[C@H]2c3c(O)cccc3CC[C@H]21` (racemic): the Intrinsic activity at D(2) dopamine receptor [8] is 7%. The molecule further had a Ki on D(2) dopamine receptor [2] of 153 nM.

As to `CCCN1CCC2c3cccc(O)c3CCC21` (racemic; 15a) [listing 2 of 2 here], the Intrinsic activity on D(2) dopamine receptor [3] was 1%.

With `CCCN1CC[C@H]2c3c(O)cccc3CC[C@H]21` (single isomer, unassigned) [listing 2 of 2 here], the Intrinsic activity at D(2) dopamine receptor [8] is 0%.

For `CCCN(CCC)[C@@H]1Cc2cccc3c2N(C1)C(=O)NC3` (racemic), the Ki on D(2) dopamine receptor [1] is greater than 1000 nM; on D(2) dopamine receptor [2] it was 58 nM. For the same molecule, on D(2) dopamine receptor [3], the Intrinsic activity was 30%.

In the case of `CCCN1CC[C@H]2c3c(cccc3OC)CC[C@H]21` [listing 2 of 2 here], the affinity in test [7] corresponds to a Ki of 0.2 nM.

Regarding `C=CCN1CCC2c3cccc(OC)c3CC[C@@H]21` (mixture of isomers), the Ki at D(2) dopamine receptor [1] was 99 nM. Also, at D(2) dopamine receptor [3], the Intrinsic activity was 0%.

For the molecule `C=CCN1CCC2Cc3c(O)cccc3C[C@H]21` (mixture of isomers), the Ki at D(2) dopamine receptor [1] was determined as 25 nM; at D(2) dopamine receptor [2] it was 1.4 nM. Also, the Intrinsic activity on D(2) dopamine receptor [3] came out at 91%.

`CCCN1CC[C@H]2c3c(cccc3OC)CC[C@H]21` (single isomer, unassigned) yielded a Ki at D(2) dopamine receptor [1] greater than 1000 nM.

Take `C=CCN1CC[C@H]2Cc3c(cccc3OC)CC21` (single isomer, unassigned): in test [6], the Intrinsic activity was determined as 0%.

Molecule `C=CCN1CC[C@H]2c3c(cccc3OC)CC[C@H]21` (racemic) [listing 2 of 2 here] came in with a Ki on D(2) dopamine receptor [2] of 7 nM.

As for `C=CCN1CC[C@H]2Cc3c(O)cccc3CC21` (single isomer, unassigned), the Ki amounted to 47 nM at D(2) dopamine receptor [1] and 235 nM on D(2) dopamine receptor [2]. Besides, on D(2) dopamine receptor [3], the Intrinsic activity was 21%.

In the case of `Oc1cccc2c1CC[C@@H]1NCCC[C@@H]21` (racemic), the inhibition constant Ki at D(2) dopamine receptor [1] was found to be 38 nM; on D(2) dopamine receptor [2], 11 nM. On D(2) dopamine receptor [3], the Intrinsic activity was 53.

`CN1C[C@@H](NC(=O)C(C)(C)C)CC2c3cccc4[nH]c(Cl)c(c34)C[C@H]21` (some centres undefined): the values for the Ki at D(2) dopamine receptor [1] and at D(2) dopamine receptor [2] were 0.47 nM and 3.6 nM, respectively. Also, at D(2) dopamine receptor [3], the Intrinsic activity is 0%.

Regarding `C=CCN1CC[C@@H]2Cc3c(O)cccc3C[C@H]21`, the Intrinsic activity on D(2) dopamine receptor [3] was determined as 106%.

In the case of `CCCN(CCC)[C@@H]1Cc2cccc3[nH]c(=O)n(c23)C1`, the values for the Ki at D(2) dopamine receptor [1] and on D(2) dopamine receptor [2] were 5.4 nM and 1.7 nM, respectively.

On to `CCCN1CCC2Cc3c(cccc3OC)C[C@H]21` (mixture of isomers), for which the Ki on D(2) dopamine receptor [1] amounted to 877 nM; at D(2) dopamine receptor [2] it was 100 nM. For the same molecule, the Intrinsic activity on D(2) dopamine receptor [3] worked out at 100%.

In the case of `C=CCN1CCC2c3cccc(O)c3CCC21` (racemic; 14c) [listing 1 of 2 here], on D(2) dopamine receptor [3], the Intrinsic activity stood at 44%.

The molecule `C=CCN1CCC2c3cccc(O)c3CCC21` (racemic; 14c) [listing 2 of 2 here] gave a Ki on D(2) dopamine receptor [2] of 4.1 nM.

On to `C=CCN1CCC2c3c(cccc3OC)CCC21` (racemic), for which, on D(2) dopamine receptor [2], the affinity, expressed as Ki, was 8.5 nM. Besides, the Intrinsic activity at D(2) dopamine receptor [3] is 0%.

For `CCCN1CC[C@H]2Cc3c(O)cccc3CC21` (single isomer, unassigned), the Ki at D(2) dopamine receptor [1] is greater than 630 nM; at D(2) dopamine receptor [2] it was 917 nM. Besides, the Intrinsic activity on D(2) dopamine receptor [3] is 18%.

On D(2) dopamine receptor [1], `C=CCN1CCC2c3c(O)cccc3CCC21` (racemic) gave a Ki of 25 nM. Moreover, at D(2) dopamine receptor [3], the Intrinsic activity stood at 13%.

For the molecule `Cc1[nH]c2cccc3c2c1C[C@@H]1C3C[C@H](NC(=O)C(C)(C)C)CN1C` (some centres undefined), affinity at D(2) dopamine receptor [2] was put at a Ki of 3.1 nM. Further, the Intrinsic activity at D(2) dopamine receptor [3] amounted to 11%.

Molecule `CCCN1[C@H](C)C[C@@H]2Cc3cccc(OC)c3C[C@@H]21` came in with a Ki in test [7] of 384 nM.

For the molecule `CCCN1CCC2c3cccc(O)c3CCC21` (racemic; 14a) [listing 2 of 2 here], on D(2) dopamine receptor [3], the Intrinsic activity came out at 28%.

In the case of `CCCN1CC[C@@H]2Cc3c(O)cccc3C[C@H]21`, the Intrinsic activity on D(2) dopamine receptor [3] is 109%.

At D(2) dopamine receptor [1], `C=CCN1CCC2Cc3c(cccc3OC)CC21` (racemic) returned a Ki of 429 nM.

Take `CCCN(CCC)[C@@H]1Cc2cccc3ccc(=O)n(c23)C1` (racemic): the Ki at D(2) dopamine receptor [1] worked out at 18.8 nM; at D(2) dopamine receptor [2], 3.5 nM. The Intrinsic activity on D(2) dopamine receptor [3] turned out to be 79%.
